Hits are enriched below; roughly 3.7% of the tested compounds scored in any of these assays.
KCNQ1 act: potentiators or activators of KCNQ1 channel, primary screen, cell-based, thallium flux, high-throughput; Potassium voltage-gated channel subfamily KQT member 1 (Homo sapiens), P51787; CHO-K1 KCNQ1, thallium flux FluxOR fluorescence; active compounds read high; B-score at 10 µM; actives 0.35% (n = 310,000);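 active = fluorescence ratio B-score, a plate-corrected score, at least three library SD, with initial intensity B-score within 5 SD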
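System: CHO-K1 cells stably expressing KCNQ1 / Medium: assay buffer for compound exposure, DMSO matched across wells / Reagent: thallium- and potassium-containing depolarizing buffer / Compound: one concentration, matched DMSO / Incubation: 20 min compound pretreatment at room temperature / Measured by: kinetic FluxOR fluorescence, 10 s baseline plus 110 s post-stimulus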
KCNQ1 inh: inhibitors of human KCNQ1 channel, primary screen, cell-based, thallium flux, high-throughput | CHO-K1 KCNQ1, FluxOR thallium flux fluorescence; active compounds read high | B-score at 10 µM | AID 2642, 2010 | Potassium voltage-gated channel subfamily KQT member 1 (Homo sapiens), P51787 | actives 1.3% (n = 310,000);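 active = compounds whose thallium flux B-score, printed positive for inhibition, exceeds three library SD while starting fluorescence stays within three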;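 also: channel opened by potassium depolarization with thallium stimulus after 20 min compound exposure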
KCNK3 inh: human KCNK3 channel inhibitors, primary screen, CHO cells, FluxOR thallium flux, B-score | actives 0.84% (n = 340,000) | Potassium channel subfamily K member 3 (Homo sapiens), O14649 | B-score at 10 µM | FluxOR fluorescence; active compounds read low | AID 602410, 2012;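 active = B-score under library mean minus 4 SD, starting fluorescence ratio at most library mean plus 5 SD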;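 also: more negative B-score means stronger inhibition of thallium flux through KCNK3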
Kir21 inh: inhibitors of mouse Kir2.1 inward-rectifier potassium channel; HEK293-Kir2.1, FluxOR thallium flux fluorescence; active compounds read low; AID 1672, 2009; B-score at 10 µM; actives 0.85% (n = 310,000); Inward rectifier potassium channel 2 (Mus musculus), P35561;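 active = fluorescence ratio B-score at or below minus 3 SD of library scores, with starting-brightness B-score within 2 SD, cut at about -4.2 in these data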;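 also: channel flux triggered by added potassium and thallium sulfate stimulus; B-score of peak minus minimum fluorescence over baseline after thallium stimulus; more negative B-score means stronger Kir2.1 block with less thallium influx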
hERG rescue: hERG rescue from dofetilide block, primary screen, cell-based, CHO-hERG, FluxOR thallium flux, dofetilide IC70; actives 0.51% (n = 310,000); dofetilide IC70 present; Voltage-gated inwardly rectifying potassium channel KCNH2 (Homo sapiens), Q12809; activation (rescue from dofetilide block), less the hit threshold, % at 10 µM; AID 1511, 2009;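 active = activation above the mean of controls blocked by dofetilide plus 5 SD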;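 also: thallium influx through hERG after potassium depolarization seen as dye fluorescence rise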
Target sequence (Q12809 whole entry, looked up): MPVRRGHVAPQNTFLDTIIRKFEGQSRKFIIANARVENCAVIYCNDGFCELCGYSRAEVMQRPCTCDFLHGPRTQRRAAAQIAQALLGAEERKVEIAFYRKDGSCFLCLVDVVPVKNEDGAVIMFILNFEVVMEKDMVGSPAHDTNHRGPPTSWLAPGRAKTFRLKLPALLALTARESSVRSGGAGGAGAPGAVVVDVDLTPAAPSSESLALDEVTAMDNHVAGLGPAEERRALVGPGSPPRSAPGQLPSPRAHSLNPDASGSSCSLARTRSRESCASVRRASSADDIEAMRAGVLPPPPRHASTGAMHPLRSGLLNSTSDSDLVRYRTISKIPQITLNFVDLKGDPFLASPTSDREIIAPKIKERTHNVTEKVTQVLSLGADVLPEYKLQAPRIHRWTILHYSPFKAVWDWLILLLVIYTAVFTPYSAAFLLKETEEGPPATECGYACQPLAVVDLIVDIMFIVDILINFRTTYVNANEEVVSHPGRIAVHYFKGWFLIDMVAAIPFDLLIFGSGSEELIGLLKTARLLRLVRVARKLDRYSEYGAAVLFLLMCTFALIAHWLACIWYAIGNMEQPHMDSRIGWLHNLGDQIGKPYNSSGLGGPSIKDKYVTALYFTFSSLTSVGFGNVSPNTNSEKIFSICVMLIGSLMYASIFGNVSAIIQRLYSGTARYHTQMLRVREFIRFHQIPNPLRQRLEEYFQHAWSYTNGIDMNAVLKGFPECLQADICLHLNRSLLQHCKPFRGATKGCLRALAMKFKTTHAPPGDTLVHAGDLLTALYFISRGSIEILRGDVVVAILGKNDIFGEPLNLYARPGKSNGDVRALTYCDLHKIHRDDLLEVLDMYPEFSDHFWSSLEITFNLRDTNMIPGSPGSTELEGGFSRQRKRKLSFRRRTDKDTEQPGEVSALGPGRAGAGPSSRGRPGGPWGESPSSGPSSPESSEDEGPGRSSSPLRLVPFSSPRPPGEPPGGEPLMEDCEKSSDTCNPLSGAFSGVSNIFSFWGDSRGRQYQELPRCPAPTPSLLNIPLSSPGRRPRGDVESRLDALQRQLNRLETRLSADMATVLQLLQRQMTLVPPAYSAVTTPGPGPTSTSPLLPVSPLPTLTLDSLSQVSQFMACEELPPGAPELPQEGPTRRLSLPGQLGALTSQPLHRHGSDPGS
KCNK9 block: KCNK9 potassium channel inhibitors, primary screen, HEK293 cells, thallium flux; Potassium channel subfamily K member 9 (Homo sapiens), Q9NPC2; B-score at 10 µM; FluxOR thallium flux fluorescence; active compounds read low; actives 1.2% (n = 310,000);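 active = ratio B-score over 3 SD below the library mean, with starting fluorescence within 5 SD of its mean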;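 also: negative B-score means less thallium flux so channel inhibition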
The depositor's hits bear a star.

Results for CCCc1nc2c(s1)CCc1onc(-c3ccc(Cl)cc3)c1-2 ?
KCNQ1 act: inactive; KCNQ1 inh: inactive; KCNK3 inh: inactive; Kir21 inh: 0.47; hERG rescue: -6.4; KCNK9 block: -7.15*

How did Cc1onc(-c2c(F)cccc2Cl)c1C(O)c1ccc(F)cc1 (centres undefined) do in these assays?
KCNQ1 act: inactive; KCNQ1 inh: inactive; KCNK3 inh: inactive; Kir21 inh: -4.4*; hERG rescue: -4.9; KCNK9 block: inactive

How did CCCn1c(NCc2c[nH]c3ccccc23)nc2ccccc21 do in these assays?
KCNQ1 act: inactive; KCNQ1 inh: inactive; KCNK3 inh: inactive; Kir21 inh: -7.4*; hERG rescue: -15.1; KCNK9 block: inactive

How did CCOC(=O)c1c(NC(=O)C(C)OC(=O)C2=COCCO2)sc2c1CCCC2 (centres undefined) do in these assays?
KCNK3 inh: inactive

What do the screens show for `CC(C)(C)c1ccc(C(=O)NNc2ncccc2-n2cccc2)cc1`?
KCNQ1 act: inactive; KCNQ1 inh: 7*; KCNK3 inh: inactive; Kir21 inh: 0.72; hERG rescue: -6.3; KCNK9 block: inactive

What do the screens show for `COc1cccc(N2CCN(C(=O)c3oc4ccccc4c3NC(=O)Cc3ccc(OC)c(OC)c3)CC2)c1`?
KCNQ1 act: inactive; KCNQ1 inh: inactive; KCNK3 inh: inactive; Kir21 inh: -0.15; hERG rescue: -3.0; KCNK9 block: inactive

What do the screens show for `COc1ccccc1N=Nc1nc(-c2ccccc2)c(-c2ccccc2)[nH]1`?
KCNQ1 act: inactive; KCNQ1 inh: inactive; KCNK3 inh: inactive; Kir21 inh: -0.12; hERG rescue: -27.7; KCNK9 block: inactive

How did CCCCn1c(N)c(N(CC(C)C)C(=O)C2CCN(S(=O)(=O)c3ccc(C)cc3C)CC2)c(=O)[nH]c1=O do in these assays?
KCNQ1 act: inactive; KCNQ1 inh: inactive; KCNK3 inh: inactive; Kir21 inh: 1.06; hERG rescue: -10.3; KCNK9 block: inactive

What do the screens show for `O=C(NC1CCN(Cc2ccccc2)C1)c1cc(COc2ccc(F)cc2F)on1` (centres undefined)?
KCNQ1 act: inactive; KCNQ1 inh: inactive; KCNK3 inh: inactive; Kir21 inh: -4.41*; hERG rescue: -10.0; KCNK9 block: inactive

How did C=CCOC(=O)C1=C(C)N=C2SCCC(=O)N2C1c1ccc(OC(=O)c2ccco2)cc1 (centres undefined) do in these assays?
KCNQ1 act: inactive; KCNQ1 inh: inactive; KCNK3 inh: inactive; Kir21 inh: -5.04*; hERG rescue: -4.6; KCNK9 block: inactive

How did CC(=O)N(Cc1ccc(F)cc1)C1=C(NCc2ccccc2)C(=O)c2ccccc2C1=O do in these assays?
KCNQ1 act: inactive; KCNQ1 inh: inactive; KCNK3 inh: inactive; Kir21 inh: -1.37; hERG rescue: -8.8; KCNK9 block: -7.86*

What do the screens show for `COc1ccc(OC)c(N2CC(O)=C(c3nc4ccccc4s3)C2=N)c1`?
KCNQ1 act: inactive; KCNQ1 inh: inactive; KCNK3 inh: inactive; Kir21 inh: -0.23; hERG rescue: -12.0; KCNK9 block: -6.63*

How did CC(=O)NNc1cc(C)nc(N)n1 do in these assays?
KCNQ1 act: inactive; KCNQ1 inh: inactive; KCNK3 inh: inactive; Kir21 inh: -0.48; hERG rescue: -1.5; KCNK9 block: inactive

Results for CCN(Cc1ccccc1)C(=O)CSc1nc(C)cc(C)c1C#N ?
KCNQ1 act: inactive; KCNQ1 inh: inactive; KCNK3 inh: inactive; Kir21 inh: -4.74*; hERG rescue: -11.1; KCNK9 block: inactive

How did CCN=c1scc(-c2ccco2)n1/N=C/c1ccc(O)cc1 do in these assays?
KCNQ1 act: inactive; KCNQ1 inh: inactive; KCNK3 inh: inactive; Kir21 inh: 0.79; hERG rescue: -11.3; KCNK9 block: inactive

How did COc1cc(NC(=O)c2cccnc2)c(Cl)cc1NC(=O)c1ccccc1 do in these assays?
KCNQ1 act: inactive; KCNQ1 inh: inactive; KCNK3 inh: inactive; Kir21 inh: -0.39; hERG rescue: -5.9; KCNK9 block: inactive

What do the screens show for `Cc1cc2occ(CC(=O)OCC(=O)Nc3sc4c(c3C#N)CCC(C)C4)c2cc1C` (centres undefined)?
KCNQ1 act: inactive; KCNQ1 inh: inactive; KCNK3 inh: inactive; Kir21 inh: -0.31; hERG rescue: -9.1; KCNK9 block: inactive

Results for C=C1CCN(CC(=O)OC)S(=O)(=O)c2ccccc21 ?
KCNQ1 act: inactive; KCNQ1 inh: inactive; KCNK3 inh: inactive; Kir21 inh: -0.34; hERG rescue: -5.6; KCNK9 block: inactive

Results for CCN(CC)c1ccc(/C=c2\sc3nc4ccccc4n3c2=O)c(O)c1 ?
KCNQ1 act: inactive; KCNQ1 inh: 9*; KCNK3 inh: inactive; Kir21 inh: -1.05; hERG rescue: -36.1; KCNK9 block: inactive

What do the screens show for `Cc1ccc(S(=O)(=O)Cn2nnnc2CN(Cc2ccco2)Cc2cccs2)cc1`?
KCNQ1 act: inactive; KCNQ1 inh: inactive; KCNK3 inh: inactive; Kir21 inh: -0.74; hERG rescue: -6.8; KCNK9 block: inactive

How did CCCCCCSc1cccc(-c2nc3ccc(Cl)cn3c2NCCCC)c1 do in these assays?
KCNK3 inh: inactive

How did CSc1ccc(CN2CCC(Oc3ccc(C(=O)N4CCCC4)cc3)CC2)cc1 do in these assays?
KCNQ1 act: inactive; KCNQ1 inh: inactive; KCNK3 inh: inactive; Kir21 inh: -4.4*; hERG rescue: -8.5; KCNK9 block: inactive

Results for CC(NCCC1(Cc2ccccc2Cl)CCOC(C)(C)C1)c1cccs1 (centres undefined) ?
KCNQ1 act: inactive; KCNQ1 inh: inactive; KCNK3 inh: inactive; Kir21 inh: -4.92*; hERG rescue: -15.6; KCNK9 block: inactive

How did C=C(C)COc1ccc(-c2nc(N)ncc2-c2ccc(Cl)cc2)c(O)c1 do in these assays?
KCNQ1 act: inactive; KCNQ1 inh: inactive; KCNK3 inh: inactive; Kir21 inh: -1.62; hERG rescue: -7.5; KCNK9 block: inactive

Results for CC1CCCCC1NC(=S)NC(=O)c1cccs1 (centres undefined) ?
KCNQ1 act: 20*; KCNQ1 inh: inactive; KCNK3 inh: inactive; Kir21 inh: 0.01; hERG rescue: 5.2*; KCNK9 block: inactive

Results for COc1ccc(Cl)cc1NC(=O)CN(C)C(=O)c1cc2c(F)cccc2s1 ?
KCNK3 inh: -8.76*

What do the screens show for `Cc1cccc(NS(=O)(=O)c2cn(C)c(=O)n(C)c2=O)c1C`?
KCNQ1 act: inactive; KCNQ1 inh: inactive; KCNK3 inh: inactive; Kir21 inh: -1.2; hERG rescue: -7.1; KCNK9 block: inactive
